Results of several laboratories.
Each line is one published result; the experiments were not run side by side. In brackets after ≈: the same amount, converted by molar mass.

CO/N=C1\CN(c2nc3c(cc2F)c(=O)c(C(=O)O)cn3C2CC2)CC1CN (stereo not drawn)
MIC (Moraxella catarrhalis; microbial growth): 2 µg/mL (≈ 5.14 µM)

COc1ccc(-c2ccc(-c3ccc(C(=N)N)nc3)s2)cc1
GI50 (OVCAR-4; cell growth or viability, SRB): 1790 nM

O=C(CN1C(=O)/C(=C/c2cccs2)SC1=S)Nc1ccccc1
inhibition (A549; cell growth or viability, MTT; 10 µM): 23.5%

O=C(Cc1c[nH]c2ccccc12)Nc1ccc(I)cc1
IC50 (ABTS scavenging): 660 nM

O=C(CN1C(=O)/C(=C/c2ccccc2F)SC1=S)Nc1ccccc1
inhibition (PC-3; cell growth or viability, MTT; 10 µM): 16.8%

O=C(Cc1c[nH]c2ccccc12)Nc1ccc(F)c(F)c1
IC50 (ABTS scavenging): 1080 nM

COc1cc(Nc2nccc(-c3cnn4nc(OC)ccc34)n2)cc(C(F)(F)F)c1
IC50 (NCI-H2286; cell growth or viability, ATP luminescence): 160 nM

O=C(CN1C(=O)/C(=C/c2cccc(O)c2)SC1=S)Nc1ccccc1
inhibition (PC-3; cell growth or viability, MTT; 10 µM): 12.6%

O=C(Cc1c[nH]c2ccccc12)Nc1cccc(Br)c1
IC50 (ABTS scavenging): 1140 nM

O=C(CN1C(=O)/C(=C/c2ccccc2Cl)SC1=S)Nc1ccccc1
inhibition (PC-3; cell growth or viability, MTT; 10 µM): 22.6%

Cc1ccc(Cl)cc1NC(=O)Cc1c[nH]c2ccccc12
IC50 (ABTS scavenging): 1280 nM

CC(C)C[C@H](NC(=O)[C@H](Cc1ccccc1)NC(=O)c1cnccn1)B(O)O
IC50 (NCI-H1048; cell growth or viability, ATP luminescence): 17 nM
